The nature of assay [1]: In vitro inhibition of lymphocyte activated CD2 antigens induced by monoclonal antibody. It counts as functional, Homo sapiens. In outline: (§1)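 Human PBMC from healthy donors, separated on Ficoll-Hypaque, at 10⁶ cells/mL in RPMI 1640 with 10% FBS. Cells were incubated with test compounds and stimulated with an optimal concentration of anti-CD3 mAb OKT3 for 24 h at 37 °C in 5% CO₂. CD2, CD25 and CD71 were read by immunofluorescence staining and flow cytometry. IC50 values came from at least two experiments, which differed by less than 10%.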

The species named for assay [2] is Mus musculus. Nature of the assay: The compound was tested for in vitro mixed lymphocyte reaction. It counts as functional, organism-based. In outline:
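Bidirectional murine MLR using BALB/c and DBA/2 splenocytes isolated on Ficoll-Hypaque. 5×10⁴ cells of each strain were cocultured in triplicate for 96 h with serial dilutions of compound (20 mM DMSO stock), with DMSO-matched controls. Medium was RPMI 1640 with 5% FBS. [³H]thymidine (1 µCi) was added for the last 18 h. IC50 is 50% inhibition of proliferation versus untreated cultures; at least three experiments.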

Assay [3] is described as follows: In vitro inhibition of lymphocyte activated CD25 antigens induced by monoclonal antibody. It counts as functional, Homo sapiens. In outline: as §1
Assay [4] is described as follows: In vitro inhibition of lymphocyte activated CD71 antigens induced by monoclonal antibody. It is filed as functional, Homo sapiens. In outline:
as §1

Assay [5] in a line: In vitro inhibition of expression of lymphocyte activated CD71 antigens induced by monoclonal antibody. It counts as functional. The conditions noted are these: Homo sapiens. In outline: as §1
A short description of assay [6]: In vitro inhibition of expression of lymphocyte activated CD2 antigens induced by monoclonal antibody. It counts as functional. Particulars: Homo sapiens. In outline: as §1
Assay [7] is described as follows: In vitro inhibition of expression of lymphocyte activated CD25 antigens induced by monoclonal antibody. It is filed as functional. The conditions noted are these: Homo sapiens. In outline: as §1
Assay [8] has as its system Mus musculus. The experiment in a line: Inhibition of paw edema formation in mouse after an peroral dose of 10 mg/kg; Thickness of paw =2.45+/-0.14 mm. It counts as functional. Particulars: route oral.
The species named for assay [9] is Mus musculus. The experiment in a line: animal or person. The conditions noted are these: ip, read-out: Inhibition.
The species named for assay [10] is Mus musculus. The experiment in a line: animal or person. The conditions noted are these: ip, read-out: Inhibition. The source holds these as a separate data set.
In assay [11] the test system is Mus musculus. Nature of the assay: Inhibition of paw edema formation in mouse after an ip dose of 10 mg/kg; Thickness of paw = 2.38+/-0.07 mm. It is filed as functional. The conditions noted are these: route intraperitoneal.

A value given as a limit tells only on which side of the number the result lay.

By IC50 is commonly meant the point on the concentration scale where inhibition reaches its midpoint. Regarding `O=C1COC(O)=C1C(=O)Nc1ccc(C(F)(F)F)cc1`, the IC50 is 95.4 µM in [1], 45.9 µM in assay [2], above 100 µM in [3] and above 100 µM in assay [4].

For `CCO/C(O)=C(/C(C)=O)C(=O)Nc1ccc(C(F)(F)F)cc1`, the IC50 was 90.8 µM in [1], 71.6 µM in [2], 96.4 µM in assay [3] and 78.1 µM in assay [4].

`Cc1oncc1C(=O)Nc1ccc(C(F)(F)F)cc1` [LEFLUNOMIDE]: the IC50 in assay [5] is above 100 µM; in assay [2] it was 9.6 µM; in assay [6], 126 µM; in assay [7], 130 µM. The inhibition in vivo at 10 mg/kg in assay [8] turned out to be 45%.

As to `O=C1CCC(O)=C1C(=O)Nc1ccc(C(F)(F)F)cc1`, the IC50 turned out to be 13.8 µM in [1], 3.4 µM in assay [2], 14.8 µM in assay [3] and 66.5 µM in [4].

Turning to `C/C(O)=C(\C#N)C(=O)Nc1ccc(C(F)(F)F)cc1` [TERIFLUNOMIDE], the IC50 in assay [1] worked out at 50.9 µM; in assay [2] it was 41.3 µM; in [3], 89.9 µM; in assay [4], 74.6 µM.

Take `O=C1CCCC(O)=C1C(=O)Nc1ccc(C(F)(F)F)cc1`: the IC50 in assay [1] was found to be 2.9 µM; in assay [2], 1.25 µM; in assay [3] it was 2.9 µM; in assay [4], 11 µM.

Take `CC(O)=C(C(=O)Nc1ccc(C(F)(F)F)cc1)C(=O)Nc1ccc(C(F)(F)F)cc1`: the IC50 was determined as 15.3 µM in assay [1], 11.9 µM in [2], 18.4 µM in [3] and 18.8 µM in assay [4].

Turning to `C/C=C/C[C@@H](C)[C@@H](O)[C@H]1C(=O)N[C@@H](CC)C(=O)N(C)CC(=O)N(C)[C@@H](CC(C)C)C(=O)N[C@@H](C(C)C)C(=O)N(C)[C@@H](CC(C)C)C(=O)N[C@@H](C)C(=O)N[C@H](C)C(=O)N(C)[C@@H](CC(C)C)C(=O)N(C)[C@@H](CC(C)C)C(=O)N(C)[C@@H](C(C)C)C(=O)N1C` [CYCLOSPORINE], the inhibition in vivo at 50 mg/kg in assay [9] turned out to be 83%. The inhibition in vivo at 5 mg/kg in assay [10] was 48%.

In the case of `O=C(Nc1ccc(C(F)(F)F)cc1)c1ccccc1O`, the IC50 in assay [1] is 3 µM; in [2], 1.65 µM; in assay [3], 2.4 µM; in [4] it was 4.4 µM. In assay [11], this compound came in with an inhibition in vivo at 10 mg/kg of 43%.

The record behind these values is ChEMBL document CHEMBL1130346, “A new rational hypothesis for the pharmacophore of the active metabolite of leflunomide, a potent immunosuppressive drug” (J Med Chem, 1997).
